Data published in ChEMBL document CHEMBL4130405, “Iridoid Glycosides from the Twigs of Sambucus williamsii var. coreana and Their Biological Activities” (J Nat Prod, 2017).

How the values were obtained:
[1] = system: BT-549; assay: Cytotoxicity against human BT549 cells after 48 hrs by SRB assay; assay type: functional, cell-based; conditions: BT-549, 48 h
In short: (§1)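 Cells from ATCC were seeded and left 24 h at 37 °C under 5% CO2. Attached cells were then exposed for 48 h to serial dilutions of 30, 10, 3, 1, 0.3 and 0.1 μM. Cells were fixed with cold 10% TCA at 4 °C for 1 h and stained with 0.4% SRB for 30 min at room temperature. Dye was solubilized in 10 mM Tris base (pH 10.5) and absorbance read at 520 nm. Etoposide served as positive control. IC50 is the mean ± SD of three independent experiments.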

[2] = system: SK-MEL-2; assay: Cytotoxicity against human SK-MEL-2 cells after 48 hrs by SRB assay; assay type: functional, cell-based; conditions: SK-MEL-2, 48 h; in short: as §1
[3] = system: A549; assay: Cytotoxicity against human A549 cells after 48 hrs by SRB assay; assay type: functional, cell-based; conditions: A549, 48 h; in short: as §1
[4] = system: C6; assay: Induction of NGF secretion in rat C6 cells at 20 uM after 24 hrs by ELISA relative to control; assay type: functional
In short: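 C6 glioma cells were seeded at 1 × 10^5 cells/well in DMEM with 10% FBS. After 24 h, cells were exposed to 20 μM compound in DMEM with 2% FBS for 24 h. NGF secreted into the conditioned medium was measured by ELISA as percent of untreated control (100%). 6-Shogaol served as positive control. Data are mean ± SD of three independent experiments in triplicate.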

[5] = Cytotoxicity against mouse BV2 cells assessed as cell viability at 20 uM by MTT assay relative to control; assay type: cell-based, BV-2; conditions: read-out: Activity
In short: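 Viability of LPS-activated BV-2 cells was measured after 24 h treatment with 20 μM compound. Read-out was MTT, expressed as percent. Values are means ± SD of three independent experiments.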

[6] = system: BV-2; assay: Antineuroinflammatory activity in mouse BV2 cells assessed as inhibition of LPS-induced nitric oxide production pretreated for 30 mins followed by LPS-stimulation after 24 hrs by Griess assay; assay type: functional, cell-based
In short: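 BV-2 microglia were pretreated with compound for 30 min, then stimulated with LPS (100 ng/mL) for 24 h. Nitrite in the supernatant was mixed with an equal volume of Griess reagent (1% sulfanilamide, 0.1% naphthylethylenediamine in 5% phosphoric acid) for 10 min and read at 570 nm. Values were quantified against a sodium nitrite standard curve. L-NMMA served as positive control. IC50 is the concentration giving 50% inhibition of NO production; three independent experiments.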

[7] = Cytotoxicity against rat C6 cells assessed as cell viability at 20 uM after 24 hrs by MTT assay relative to control; assay type: cell-based; conditions: read-out: Activity
In short: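 C6 glioma cells were kept in DMEM with 10% FBS and seeded at 1 × 10^5 cells/well. After 24 h, cells were treated with 20 μM compound in DMEM with 2% FBS for 24 h. MTT reagent was added for 1 h at 37 °C, formazan dissolved in DMSO and absorbance read at 570 nm. Results are percent, mean ± SD of three independent experiments.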

[8] = system: SK-OV-3; assay: Cytotoxicity against human SKOV3 cells after 48 hrs by SRB assay; assay type: functional, cell-based; conditions: SK-OV-3, 48 h; in short: as §1

Row | IC50 [6] [µM] | Compound | IC50 [1] [µM] | IC50 [2] [µM] | IC50 [3] [µM] | Activity [4] [%] | viability at 20 µM [5] [%] | viability at 24 h, 20 µM [7] [%] | IC50 [8] [µM]
1 | 1.2 to 1.22 | CC(=O)OC[C@@]1(O)CC[C@@H]2C(CO[C@@H]3O[C@H](CO)[C@@H](O)[C@H](O)[C@H]3OC(=O)/C=C\c3ccc(O)cc3)=CO[C@@H](OC(=O)CC(C)C)[C@@H]21 | 4 | 5.2 | > 10 | 134.1 | 130 | 104 | 7.5
2 | 45.5 | CC(C)CC(=O)O[C@@H]1OC=C(CO[C@@H]2O[C@H](CO)[C@@H](O)[C@H](O)[C@H]2OC(=O)/C=C/c2ccc(O)cc2)[C@H]2CC[C@](O)(CO)[C@@H]12 | > 10 | > 10 | > 10 | 130.4 | 102 | 115 | > 10
3 | 0.9 to 0.95 | CC(C)CC(=O)O[C@@H]1OC=C(CO[C@@H]2O[C@H](CO)[C@@H](O)[C@H](O)[C@H]2OC(=O)/C=C\c2ccc(O)cc2)[C@H]2CC[C@](O)(CO)[C@@H]12 | 8.7 | 8.4 | > 10 | 147 | 103 | 102 | > 10
4 | – | CCCCC/C=C/C(=O)CCc1ccc(O)c(OC)c1 [SHOGAOL] | – | – | – | 146.3 | – | 98.8 | –
5 | 112 | CC(C)CC(=O)O[C@@H]1OC=C(CO[C@@H]2O[C@H](CO)[C@@H](O)[C@H](O)[C@H]2O)[C@H]2C[C@H](O)[C@](O)(CO)[C@@H]12 | > 10 | > 10 | > 10 | 107.4 | 103 | 116 | > 10
6 | 110 | C=C1[C@@H]2O[C@@H](OC)[C@@H]3[C@@H](O2)[C@@H](O)C[C@H]13 | > 10 | > 10 | > 10 | 152.6 | 36 | 111 | > 10
7 | 1.25 to 1.3 | CCC(C)C(=O)O[C@@H]1OC=C(CO[C@@H]2O[C@H](CO)[C@@H](O)[C@H](O)[C@H]2OC(=O)/C=C/c2ccc(O)cc2)[C@H]2CC[C@](O)(CO)[C@@H]12 (some centres not stated) | 1.3 | 1.4 | 3.8 | 145.4 | 136 | 101 | 1.9
8 | 29.8 | CC(=O)OC[C@@]1(O)CC[C@@H]2C(CO[C@@H]3O[C@H](CO)[C@@H](O)[C@H](O)[C@H]3OC(=O)/C=C/c3ccc(O)cc3)=CO[C@@H](OC(=O)CC(C)C)[C@@H]21 | > 10 | > 10 | > 10 | 158.7 | 143 | 120 | > 10
9 | 13.2 | CNC(=N)NCCC[C@H](N)C(=O)O [TILARGININE] | – | – | – | – | 120 | – | –
10 | – | COc1cc([C@@H]2c3cc4c(cc3[C@@H](O[C@@H]3O[C@@H]5CO[C@@H](C)O[C@H]5[C@H](O)[C@H]3O)[C@H]3COC(=O)[C@H]23)OCO4)cc(OC)c1O [ETOPOSIDE] | 1 | 0.2 | 1.1 | – | – | – | 2.9
11 | 94.2 | C=C1[C@@H]2O[C@@H](OC)[C@@H]3[C@H](CC[C@H]13)O2 | > 10 | > 10 | > 10 | 133.4 | 104 | 106 | > 10
